Assays:
Aspergillus niger = assay: Mycelial growth inhibition, poisoned food technique; type: cell-based; settings: in DMSO (20 μg/μL)
brine shrimp nauplii = assay: Brine shrimp lethality assay; type: in vivo; settings: for percentage of dead shrimp (deaths): after 24 and 48 h
Outline: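 Brine shrimp lethality assay. Test compounds were dissolved in DMSO and made up at four levels. Each vial held 5 mL NaCl solution and one of four sample levels (A–D: 4, 8, 16, 32). Each vial received 10 nauplii, with triplicate vials per level. Mortality was scored at each level and averaged as percent.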

E. coli = assay: Disc diffusion antibacterial screening; type: cell-based, Escherichia coli; settings: E. coli (G–ve)
Outline: (§1)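 Disc diffusion on standard nutrient agar as the basal medium. Values are from triplicate experiments. Significance was set at p < 0.05.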

Aspergillus flavus = assay: Mycelial growth inhibition, poisoned food technique; type: cell-based; settings: in DMSO (20 μg/μL)
B. subtilis = assay: Disc diffusion antibacterial screening; type: cell-based, Bacillus subtilis; settings: B. subtilis (G + ve)
Outline: as §1

P. aeruginosa = assay: Disc diffusion antibacterial screening; type: cell-based, Pseudomonas aeruginosa; settings: P. aeruginosa (G–ve)
Outline: as §1

S. typhi = assay: Disc diffusion antibacterial screening; type: cell-based, Salmonella typhi; settings: S. typhi (G–ve)
Outline: as §1

S. aureus = assay: Disc diffusion antibacterial screening; type: cell-based; settings: S. aureus (G + ve)
Outline: as §1

tested bacteria = assay: Disc diffusion antibacterial screening, overall statements; type: cell-based
Outline: as §1

B. cereus = assay: Disc diffusion antibacterial screening; type: cell-based, Bacillus cereus
Outline: as §1

Compound | Percent inhibition of fungal mycelial growth (Aspergillus niger) | percentage of dead shrimp (deaths) (brine shrimp nauplii) [%] | Diameter of Inhibition Zones (E. coli) | Percent inhibition of fungal mycelial growth (Aspergillus flavus) | Diameter of Inhibition Zones (B. subtilis) | Diameter of Inhibition Zones (P. aeruginosa) | Diameter of Inhibition Zones (S. typhi) | Diameter of Inhibition Zones (S. aureus) | toxicity to brine shrimp (brine shrimp nauplii) | inhibitory activity (tested bacteria; tested gram-positive bacteria) | antibacterial activity (tested bacteria; all tested bacteria) | zone of inhibition (B. cereus) [mm]
CO[C@H]1O[C@H](COC(c2ccccc2)(c2ccccc2)c2ccccc2)[C@@H](O)[C@H](O)[C@H]1O [Compound 2, Methyl 6-O-(triphenylmethyl)-α-D-glucopyranoside] | 36.43% | 32.11 | 9 ± 0.2 mm | 33.33% | 8 ± 0.5 mm | 9 ± 0.1 mm | – | – | – | – | – | –
CCCCCCCCCCCCCC(=O)O[C@@H]1[C@@H](OC(=O)CCCCCCCCCCCCC)[C@@H](OC)O[C@H](COC(c2ccccc2)(c2ccccc2)c2ccccc2)[C@H]1OC(=O)CCCCCCCCCCCCC [Compound 4, Methyl 2,3,4-tri-O-myristoyl-6-O-(triphenylmethyl)-α-D-glucopyranoside] | 31.92% | 47.64 | – | – | 10 ± 0.3 mm | 8 ± 0.2 mm | 9 ± 0.5 mm | – | – | – | – | –
CCCCCCCCCCCC(=O)O[C@@H]1[C@@H](OC(=O)CCCCCCCCCCC)[C@@H](OC)O[C@H](COC(=O)c2ccc(OC)cc2)[C@H]1OC(=O)CCCCCCCCCCC [Compound 8, Methyl 2,3,4-tri-O-lauroyl-6-O-(4-methoxybenzoyl)-α-D-glucopyranoside] | *66.41 ± 0.37% | – | 10 ± 0.1 mm | *63.31 ± 0.51% | 9 ± 0.3 mm | – | – | 11 ± 0.2 mm | less toxic | – | – | –
Methyl 2,3,4-tri-O-lauryl-6-O-(triphenylmethyl)-α-D-glucopyranoside [Compound 3] | 46.62% | – | – | 41.30% | – | *12 ± 0.3 mm | 10 ± 0.1 mm | – | less toxic | did not show any inhibitory activity | – | –
C[C@@H]1[C@H](O)[C@@H](C)/C=C/C=C/CC/C=C/C=C/C=C/C=C/C(O[C@H]2O[C@H](C)[C@@H](O)[C@H](N)[C@@H]2O)CC2O[C@](O)(CC(O)C(O)CCC(O)CC(O)CC(O)CC(=O)O[C@H]1C)CC(O)C2C(=O)O (stereo partly drawn) [Nystatin, reference compound] | **66.40 ± 0.05% | – | – | **63.10 ± 0.09% | – | – | – | – | – | – | – | –
CC[C@H]1OC(=O)[C@H](C)[C@@H](O[C@H]2C[C@@](C)(OC)[C@@H](O)[C@H](C)O2)[C@H](C)[C@@H](O[C@@H]2O[C@H](C)C[C@H](N(C)C)[C@H]2O)[C@](C)(O)C[C@@H](C)CN(C)[C@H](C)[C@@H](O)[C@]1(C)O [Azithromycin, reference compound] | – | – | **17 ± 0.4 mm | – | **19 ± 0.6 mm | **17 ± 0.5 mm | **19 ± 0.5 mm | **18 ± 0.5 mm | – | – | – | –
CO[C@H]1O[C@H](CO)[C@@H](O)[C@H](O)[C@H]1O [Compound 1, methyl α-D-glucopyranoside, reference compound] | – | – | – | – | – | – | – | – | – | – | did not show any antibacterial activity | –
COc1ccc(C(=O)OC[C@H]2O[C@H](OC)[C@H](O)[C@@H](O)[C@@H]2O)cc1 [Compound 7, Methyl 6-O-(4-methoxybenzoyl)-α-D-glucopyranoside] | 48.40 ± 0.22% | – | 9 ± 0.4 mm | 35.38 ± 0.32% | *12 ± 0.2 mm | – | – | 10 ± 0.1 mm | – | – | – | –
CO[C@H]1O[C@H](COC(c2ccccc2)(c2ccccc2)c2ccccc2)[C@@H](OC(=O)c2ccc(C(C)(C)C)cc2)[C@H](OC(=O)c2ccc(C(C)(C)C)cc2)[C@H]1OC(=O)c1ccc(C(C)(C)C)cc1 [Compound 5, Methyl 2,3,4-tri-O-(4-t-butylbenzoyl)-6-O-(triphenylmethyl)-α-D-glucopyranoside] | – | 48.21 | *15 ± 0.2 mm | *59.54 ± 0.14% | – | – | 10 ± 0.4 mm | *17 ± 0.1 mm | – | – | – | 17 ± 0.1

Reference: paper PMC10585311 (Saudi Pharmaceutical Journal : SPJ, 2023)
